From ChEMBL document CHEMBL2380254, “Optimization of tocotrienols as antiproliferative and antimigratory leads” (Eur J Med Chem, 2013)

How the values were obtained:
786-0 = assay: Growth inhibition of human 786-0 cells assessed as cell growth at 10 uM after 48 hrs by sulforhodamine B assay; type: functional; conditions: 786-0, 48 h, read-out: Activity
Method in brief: (§1)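 NCI-60 single-dose screen at 10 µM: cells in RPMI 1640 with 5% FBS, preincubated 24 h, then exposed 48 h at 37 °C. TCA fixation (16% final for suspension cells), SRB staining, absorbance 515 nm. Percent growth relative to time-zero and untreated control plates; negative values indicate cell kill.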

MDA-MB-231 = assay: Growth inhibition of human MDA-MB-231 cells assessed as cell growth at 10 uM after 48 hrs by sulforhodamine B assay; type: functional; conditions: MDA-MB-231, 48 h, read-out: Activity
Method in brief: (§2)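 Single-dose NCI-60 screen: adherent cells in RPMI 1640 with 5% FBS were exposed to 10 µM for 48 h at 37 °C after a 24 h preincubation. They were fixed in situ with cold TCA (10% final), stained with 0.4% SRB in 1% acetic acid, solubilized in 10 mM Tris base, and read at 515 nm. Percent growth was taken relative to time-zero and control plates.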

RPMI-8226 = assay: Growth inhibition of human RPMI8226 cells after 48 hrs by sulforhodamine B assay; type: functional; conditions: RPMI-8226, 48 h
Method in brief: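 NCI-60 suspension lines in RPMI 1640 with 5% FBS and 2 mM L-glutamine, preincubated 24 h. A five-concentration 10-fold series (0.001–100 µM) was given for 48 h at 37 °C. Settled cells were fixed with 80% TCA (16% final), stained with SRB, and read at 515 nm. GI50 was taken where 100×(T−T0)/(C−T0)=50, with T0 plates fixed at drug addition.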

SN12C [1] = assay: Growth inhibition of human SN12C cells after 48 hrs by sulforhodamine B assay; type: functional
Method in brief: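 NCI-60 five-dose screen. Cells were grown in RPMI 1640 with 5% FBS and 2 mM L-glutamine, plated at 5000–40,000 cells/well and incubated 24 h before dosing, with T0 plates TCA-fixed. DMSO stocks were diluted to doses of […] and exposed 48 h at 37 °C, 5% CO2. Cells were fixed with cold TCA (final 10%, 60 min, 4 °C), stained with 0.4% SRB in 1% acetic acid for 10 min, solubilized in 10 mM trizma base and read at 515 nm. GI50 is where 100×(T−T0)/(C−T0)=50.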

CAKI-1 [2] = assay: Growth inhibition of human CAKI-1 cells after 48 hrs by sulforhodamine B assay; type: functional; conditions: CAKI-1, 48 h
Method in brief: (§3)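 NCI-60 screen: cells in RPMI 1640 with 5% FBS and 2 mM glutamine, 5000–40,000 cells/well, preincubated 24 h. Five concentrations (10-fold dilutions; 100 to 0.001 µM) applied for 48 h at 37 °C. TCA fixation, SRB stain, absorbance at 515 nm. Time-zero plates included; GI50 where 100×(T−T0)/(C−T0)=50.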

A498 = assay: Growth inhibition of human A498 cells after 48 hrs by sulforhodamine B assay; type: functional; conditions: A498, 48 h; method in brief: as §3
M14 [3] = assay: Growth inhibition of human M14 cells after 48 hrs by sulforhodamine B assay; type: functional; conditions: M14, 48 h; method in brief: as §3
SF-539 = assay: Growth inhibition of human SF539 cells after 48 hrs by sulforhodamine B assay; type: functional; conditions: SF-539, 48 h
Method in brief: (§4)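 NCI-60 panel cells grown in RPMI 1640 with 5% FBS and 2 mM L-glutamine, seeded at 5000–40,000 cells/well and preincubated 24 h. Five 10-fold dilutions (0.001–100 µM) from DMSO stocks were added for 48 h at 37 °C. Adherent cells were fixed with cold TCA (10% final) for 60 min at 4 °C, stained with 0.4% SRB, and read at 515 nm. GI50 was set where 100×(T−T0)/(C−T0)=50.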

[4] = Growth inhibition of human EKVX cells assessed as cell growth at 10 uM after 48 hrs by sulforhodamine B assay; type: functional; conditions: read-out: Activity; method in brief: as §1
[5] = Growth inhibition of human HCC2998 cells after 48 hrs by sulforhodamine B assay; type: functional; conditions: HCC 2998, 48 h; method in brief: as §3
NCI-H322M [6] = assay: Growth inhibition of human NCI-H322M cells after 48 hrs by sulforhodamine B assay; type: functional; method in brief: as §4
SN12C [7] = assay: Growth inhibition of human SN12C cells assessed as cell growth at 10 uM after 48 hrs by sulforhodamine B assay; type: functional; conditions: read-out: Activity
Method in brief: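 Single-dose NCI-60 test at 10 µM. Cells were grown in RPMI 1640 with 5% FBS and 2 mM L-glutamine, preincubated 24 h, with T0 plates TCA-fixed. Exposure was 48 h at 37 °C, 5% CO2. Cells were fixed with cold TCA (final 10%, 4 °C, 60 min), stained with SRB and read at 515 nm. Percent growth was taken relative to T0 and untreated control; negative values denote cell kill.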

COLO 205 = assay: Growth inhibition of human COLO205 cells assessed as cell growth at 10 uM after 48 hrs by sulforhodamine B assay; type: functional; conditions: COLO 205, 48 h, read-out: Activity; method in brief: as §1
HT-29 = assay: Growth inhibition of human HT-29 cells assessed as cell growth at 10 uM after 48 hrs by sulforhodamine B assay; type: functional; conditions: HT-29, 48 h, read-out: Activity; method in brief: as §1
NCI-H322M [8] = assay: Growth inhibition of human NCI-H322M cells assessed as cell growth at 10 uM after 48 hrs by sulforhodamine B assay; type: functional; conditions: read-out: Activity; method in brief: as §2
MCF7 = assay: Antiproliferative activity against human MCF7 cells by MTT assay; type: functional, cell-based
Method in brief: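 Cells plated at 8 × 10^3/well (MDA-MB-231) or 10^4/well (MCF7) in 96-well plates. Compounds fed in media with 5% FBS (MDA-MB-231) or 1% FBS (MCF7). MTT read-out of viable cells.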

OVCAR-8 = assay: Growth inhibition of human OVCAR8 cells assessed as cell growth at 10 uM after 48 hrs by sulforhodamine B assay; type: functional; conditions: OVCAR-8, 48 h, read-out: Activity; method in brief: as §2
M14 [9] = assay: Growth inhibition of human M14 cells assessed as cell growth at 10 uM after 48 hrs by sulforhodamine B assay; type: functional; conditions: M14, 48 h, read-out: Activity; method in brief: as §1
CAKI-1 [10] = assay: Growth inhibition of human CAKI-1 cells assessed as cell growth at 10 uM after 48 hrs by sulforhodamine B assay; type: functional; conditions: CAKI-1, 48 h, read-out: Activity; method in brief: as §1
MDA-MB-468 = assay: Growth inhibition of human MDA-MB-468 cells assessed as cell growth at 10 uM after 48 hrs by sulforhodamine B assay; type: functional; conditions: MDA-MB-468, 48 h, read-out: Activity; method in brief: as §2
HCT-116 = assay: Growth inhibition of human HCT116 cells assessed as cell growth at 10 uM after 48 hrs by sulforhodamine B assay; type: functional; conditions: HCT-116, 48 h, read-out: Activity; method in brief: as §1
RXF 393 = assay: Growth inhibition of human RXF393 cells assessed as cell growth at 10 uM after 48 hrs by sulforhodamine B assay; type: functional; conditions: RXF 393, 48 h, read-out: Activity; method in brief: as §2

SMILES	growth at 10 µM (786-0) [%]	growth at 10 µM (MDA-MB-231) [%]	GI50 (RPMI-8226) [µM]	GI50 (SN12C [1]) [nM]	GI50 (CAKI-1 [2]) [µM]	GI50 (A498) [µM]	GI50 (M14 [3]) [µM]	GI50 (SF-539) [µM]	GI50 [5] [nM]	GI50 (NCI-H322M [6]) [µM]	growth at 10 µM (SN12C [7]) [%]	growth at 10 µM (COLO 205) [%]	growth at 10 µM (HT-29) [%]	growth at 10 µM (NCI-H322M [8]) [%]	IC50 (MCF7) [µM]	growth at 10 µM (OVCAR-8) [%]	growth at 10 µM (M14 [9]) [%]	growth at 10 µM (CAKI-1 [10]) [%]	growth at 10 µM (MDA-MB-468) [%]	growth at 10 µM (HCT-116) [%]	further results
CC(C)=CCC/C(C)=C/CC/C(C)=C/CC[C@]1(C)CCc2c3c(c(C)c(C)c2O1)OCN(CCCCCO)C3	90.2	55	9.91	5560	5.33	5.76	6.63	6.26	2530	6.35	78.5	68.7	55.1	91	> 20	69	107	70	87.4	36.1	growth at 10 µM [4]: 90.6%
CC(C)=CCC/C(C)=C/CC/C(C)=C/CC[C@]1(C)CCc2c3c(cc(C)c2O1)OCN(CCCO)C3	16.6	10.6	2.16	1670	2.33	1.46	1.92	1.93	1740	1.87	11.7	-92.5	-76.7	-62.1	> 20	-77.7	15.1	60.4	-29	-85.4	growth at 10 µM [4]: 82.7%; growth at 10 µM (RXF 393): -90.5%
CC(C)=CCC/C(C)=C/CC/C(C)=C/CC[C@]1(C)CCc2c3c(cc(C)c2O1)OCN(CCCCCCCCO)C3	-95.3	-69.6	1.22	1540	4.07	4.71	1.14	1.28	583	5.13	-70.7	-94.5	-77.2	-76.3	> 20	-51.9	-94.7	-79.7	-90.7	-100	growth at 10 µM [4]: -53.4%; growth at 10 µM (RXF 393): -97.1%
CC(C)=CCC/C(C)=C/CC/C(C)=C/CC[C@]1(C)CCc2c3c(c(C)c(C)c2O1)OCN(CCCCCCO)C3	33.7	9.83	3.36	2500	2.82	2.59	3.11	3.15	2620	2.71	66.5	31.8	17.4	69.5	> 20	49.9	26	47	-46.7	-92.7	growth at 10 µM (RXF 393): 22.4%
CC(C)=CCC/C(C)=C/CC/C(C)=C/CC[C@]1(C)CCc2c3c(cc(C)c2O1)OCN(CCc1ccc(O)cc1)C3	69	46.9	4.03	4900	5.31	6.21	6.66	6.41	1710	6.2	65.6	-69.9	18.6	29.7	18.2	-74.3	9.79	70.3	-44.6	-58.2	growth at 10 µM [4]: 90.7%
CC(C)=CCC/C(C)=C/CC/C(C)=C/CC[C@]1(C)CCc2c3c(c(C)c(C)c2O1)OCN(CCCCCCCCO)C3	59.8	40.7	3.13	2550	4.38	2.32	3.02	3.29	2730	2.7	65.8	14.9	31.1	65.3	> 20	72.1	-24	31.3	-12.6	-92.9	growth at 10 µM (RXF 393): -10.7%
CC(C)=CCC/C(C)=C/CC/C(C)=C/CC[C@]1(C)CCc2c3c(cc(C)c2O1)OCN(CCCCCCO)C3	-98	-28.4	1.11	2060	3.79	4.88	0.979	2.37	663	3.75	40.3	-79.6	-25.8	-61	> 20	-62.8	-90.8	-72.8	-84.5	-97.3	growth at 10 µM (RXF 393): -95.6%
CC(C)=CCC/C(C)=C/CC/C(C)=C/CC[C@]1(C)CCc2c3c(cc(C)c2O1)OCN(CCCCCO)C3	81.2	46.1	9.91	5560	5.33	5.76	6.63	6.26	2530	6.35	67.4	3.96	-34.9	16.8	9.1	-18.9	57.9	74.4	43	-89.6	growth at 10 µM [4]: 90.5%
